What was measured:
[1] = Inhibition of chymotrypsin like activity of partially purified human proteasome; assay type: subcellular
Method in brief: (§1)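 Purified 20S proteasome isolated from human erythrocytes served as the enzyme source. Inhibition is reported as IC50.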

[2] = Cytotoxicity against human RPMI8226 cells; assay type: cell-based; conditions: RPMI-8226
[3] = Inhibition of caspase like activity of partially purified human proteasome; assay type: subcellular; method in brief: as §1
[4] = Inhibition of trypsin like activity of partially purified human proteasome; assay type: subcellular; method in brief: as §1

## COc1ccc(C[C@H](NC(=O)[C@@H](NC(=O)[C@H](Cc2ccc(OC)cc2)NC(=O)c2cccc3cccnc23)C(C)C)B(O)O)cc1
[1]
  IC50: 0.093 µM
[2]
  IC50: 0.056 µM
[3]
  IC50: 16 µM
[4]
  IC50: 18 µM

## COc1ccc(C[C@H](NC(=O)[C@@H](NC(=O)[C@H](Cc2ccc(OC)cc2)NC(=O)c2ccnc3ccccc23)C(C)C)B(O)O)cc1
[1]
  IC50: 0.049 µM
[2]
  IC50: 0.049 µM
[3]
  IC50: 24 µM
[4]
  IC50: 8.6 µM

## COc1ccc(C[C@H](NC(=O)[C@@H](NC(=O)[C@H](Cc2ccc(OC)cc2)NC(=O)Cc2ccc3ccccc3n2)C(C)C)B(O)O)cc1
[1]
  IC50: 0.1 µM
[2]
  IC50: 0.073 µM
[3]
  IC50: 16 µM
[4]
  IC50: 5.4 µM

## COc1ccc(C[C@H](NC(=O)[C@@H](NC(=O)[C@H](Cc2ccc(OC)cc2)NC(=O)Cc2cccc3ccccc23)C(C)C)B(O)O)cc1
[1]
  IC50: 0.019 µM
[2]
  IC50: 0.028 µM
[3]
  IC50: 39 µM
[4]
  IC50: > 40 µM

## COc1ccc(C[C@H](NC(=O)[C@@H](NC(=O)[C@H](Cc2ccc(OC)cc2)NC(=O)c2cc([N+](=O)[O-])ccn2)C(C)C)B(O)O)cc1
[1]
  IC50: 0.19 µM
[2]
  IC50: 0.048 µM
[3]
  IC50: 34 µM
[4]
  IC50: 19 µM

## COc1ccc(C[C@H](NC(=O)[C@@H](NC(=O)[C@H](Cc2ccc(OC)cc2)NC(=O)c2cc3ccccc3cn2)C(C)C)B(O)O)cc1
[1]
  IC50: 0.059 µM
[2]
  IC50: 0.093 µM
[3]
  IC50: 11 µM
[4]
  IC50: 9 µM

## COc1ccc(C[C@H](NC(=O)[C@@H](NC(=O)[C@H](Cc2ccc(OC)cc2)NC(=O)c2ncccc2O)C(C)C)B(O)O)cc1
[1]
  IC50: 0.39 µM
[2]
  IC50: 0.052 µM
[3]
  IC50: 29 µM
[4]
  IC50: > 40 µM

## CC(C)C[C@H](NC(=O)[C@H](Cc1ccccc1)NC(=O)c1cnccn1)B(O)O [BORTEZOMIB]
[1]
  IC50: 0.039 µM
[2]
  IC50: 0.0088 µM
[3]
  IC50: 0.75 µM
[4]
  IC50: > 40 µM

## COc1ccc(C[C@H](NC(=O)[C@@H](NC(=O)[C@H](Cc2ccc(OC)cc2)NC(=O)Cc2cccc(Oc3ccccc3)c2)C(C)C)B(O)O)cc1
[1]
  IC50: 0.0041 µM
[2]
  IC50: 0.19 µM
[3]
  IC50: 29 µM
[4]
  IC50: 1.1 µM

## COc1ccc(C[C@H](NC(=O)[C@@H](NC(=O)[C@H](Cc2ccc(OC)cc2)NC(=O)c2cnc3ccccc3c2)C(C)C)B(O)O)cc1
[1]
  IC50: 0.056 µM
[2]
  IC50: 0.054 µM
[3]
  IC50: 32 µM
[4]
  IC50: 10 µM

## COc1ccc(C[C@H](NC(=O)[C@@H](NC(=O)[C@H](Cc2ccc(OC)cc2)NC(=O)c2cc(Cl)ccn2)C(C)C)B(O)O)cc1
[1]
  IC50: 0.088 µM
[2]
  IC50: 0.039 µM
[3]
  IC50: 21 µM
[4]
  IC50: 15 µM

## COc1ccc(C[C@H](NC(=O)[C@@H](NC(=O)[C@H](Cc2ccc(OC)cc2)NC(=O)c2cccnc2)C(C)C)B(O)O)cc1
[1]
  IC50: 0.5 µM
[2]
  IC50: 0.87 µM
[3]
  IC50: > 40 µM
[4]
  IC50: > 40 µM

## COc1ccc(C[C@H](NC(=O)[C@@H](NC(=O)[C@H](Cc2ccc(OC)cc2)NC(=O)c2cc(N(C)C)ccn2)C(C)C)B(O)O)cc1
[1]
  IC50: 0.11 µM
[2]
  IC50: 0.044 µM
[3]
  IC50: 21 µM
[4]
  IC50: 15 µM

## COc1ccc(C[C@H](NC(=O)[C@@H](NC(=O)[C@H](Cc2ccc(OC)cc2)NC(=O)c2cccc(Cl)n2)C(C)C)B(O)O)cc1
[1]
  IC50: 0.1 µM
[2]
  IC50: 0.029 µM
[3]
  IC50: 23 µM
[4]
  IC50: 10 µM

## COc1ccc(C[C@H](NC(=O)[C@H](C)NC(=O)[C@H](Cc2ccc(OC)cc2)NC(=O)c2ccccn2)B(O)O)cc1
[1]
  IC50: 0.11 µM
[2]
  IC50: 0.057 µM
[3]
  IC50: > 40 µM
[4]
  IC50: > 40 µM

## COc1ccc(C[C@H](NC(=O)[C@@H](NC(=O)[C@H](Cc2ccc(OC)cc2)NC(=O)c2ncccc2OC)C(C)C)B(O)O)cc1
[1]
  IC50: 0.13 µM
[2]
  IC50: 0.041 µM
[3]
  IC50: 26 µM
[4]
  IC50: 31 µM

## COc1ccc(C[C@H](NC(=O)[C@@H](NC(=O)[C@H](Cc2ccc(OC)cc2)NC(=O)c2ccc(C(F)(F)F)cn2)C(C)C)B(O)O)cc1
[1]
  IC50: 0.11 µM
[2]
  IC50: 0.047 µM
[3]
  IC50: 28 µM
[4]
  IC50: 19 µM

## COc1ccc(C[C@H](NC(=O)[C@@H](NC(=O)[C@H](Cc2ccc(OC)cc2)NC(=O)c2nccc3ccccc23)C(C)C)B(O)O)cc1
[1]
  IC50: 0.041 µM
[2]
  IC50: 0.034 µM
[3]
  IC50: 19 µM
[4]
  IC50: 10 µM

## COc1ccc(C[C@H](NC(=O)[C@@H](NC(=O)[C@H](Cc2ccc(OC)cc2)NC(=O)c2ccccn2)C(C)C)B(O)O)cc1
[1]
  IC50: 0.23 µM
[2]
  IC50: 0.013 µM
[3]
  IC50: 23 µM
[4]
  IC50: 40 µM

## COc1ccc(C[C@H](NC(=O)[C@@H](NC(=O)[C@H](Cc2ccc(OC)cc2)NC(=O)c2cnccn2)C(C)C)B(O)O)cc1
[1]
  IC50: 0.24 µM
[2]
  IC50: 0.017 µM
[3]
  IC50: 33 µM
[4]
  IC50: 19 µM

## COc1ccc(C[C@H](NC(=O)[C@@H](NC(=O)[C@H](Cc2ccc(OC)cc2)NC(=O)c2cccc(C)n2)C(C)C)B(O)O)cc1
[1]
  IC50: 0.088 µM
[2]
  IC50: 0.014 µM
[3]
  IC50: 30 µM
[4]
  IC50: 17 µM

## COc1ccc(C[C@H](NC(=O)[C@@H](NC(=O)[C@H](Cc2ccc(OC)cc2)NC(=O)c2ncccc2Br)C(C)C)B(O)O)cc1
[1]
  IC50: 0.061 µM
[2]
  IC50: 0.013 µM
[3]
  IC50: 20 µM
[4]
  IC50: 17 µM

From ChEMBL document CHEMBL1255509, “Structure-activity relationship of boronic acid derivatives of tyropeptin: proteasome inhibitors” (Bioorg Med Chem Lett, 2010)
